According to the EternaBench riboswitch data:

System: MS2 coat protein
Test: apparent Kd, MS2 coat protein; higher = weaker binding; RNA-MaP array; FMN 200 µM where present
How it was run: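 Stalled E. coli RNA polymerase transcribed the designs on Illumina sequencing-chip clusters. SNAP-549-labelled MS2 coat protein was titrated from 0.7 or 1.5 nM, doubling to 3 µM, without and then with constant ligand, in 100 mM Tris-HCl pH 7.5, 80 mM KCl, 4 mM MgCl2, BSA, DTT, yeast tRNA and Tween-20. Per-cluster binding curves were fitted to green signal normalised to red-channel RNA signal and control-cluster median Fmax. The apparent Kd is the median of the filtered fits.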

[1] = designed as: OFF switch for flavin mononucleotide, no ligand
[2] = ligand present: flavin mononucleotide, designed as: OFF switch for flavin mononucleotide
[3] = designed as: ON switch for flavin mononucleotide, no ligand
[4] = ligand present: flavin mononucleotide, designed as: ON switch for flavin mononucleotide

Sequence | apparent Kd [1] | apparent Kd [2] | apparent Kd [3] | apparent Kd [4]
GCGGUAAAGAUCCAUUUUUACAACAUGAGGAUCACCCAUGUGCAGGAUAUCGAAUGUUUUAUAUUCGAGAAGGGCAAUUACCGC | 20.7 nM | 57.5 nM | – | –
GCAACGCCUGACAUGAGGAUCACCCAUGUUAGAUUGUUAUGUCAGGAUAUUGUCUCGAAACGAGAUGAGAAGGGAUAUGUUGCU | – | – | 997 nM | 61.2 nM
UUUUAACAUGAGGAUCACCCAUGUGAGGAUAUCGAAAUUUAUAUUUAUAUUAAUAUAUCGAGAAGGCACAUUUU | 99 nM | 144 nM | – | –
GGGUGAUCCUUAGGAUAUCCCGCGCCAAAGUGCGUUUAUACUACAUGAGGAUCACCCAUGUAACGGGAGAAGGGAGGAAGCCCG | – | – | 11 nM | 4.31 nM
UGGUAUUAGGGAGGAUAUGGGAAGAUACAUGAGGAUCACCCAUGUUUAAGAAUGCCGAGAGGCAACUAGAAGGCCCUAGUACCU | – | – | 500 nM | 20.3 nM
UGGAUCAUCGGAGGAUAUCAUGUAGAUACAUGAGGAUCACCCAUGUCGAUGGAGACAUCGGAGAUUGAGAAGGCCGAUGAUCCU | – | – | 543 nM | 30.9 nM
AAUAAUCAGUAAGGAUAUACUAGCGAUUAGCUUGUAGAAGGUACAGUCUUAUGUAUAACAUGUUAACAUGAGGAUCACCCAUGU | – | – | 62.9 nM | 33.3 nM
GUUUUCGCAUGAGGAUAUGCUCGCAUUUUAAGAGCAGAAGGUAUGUCUUUAGACAUGAGGAUCACCCAUGUAUUUAUCAUUGAA | – | – | – | 28.2 nM
AUAUCCCGAGGAUAUACAUGAGGAUCACCCAUGUCGGGCCUCUGGCCUAAGGCCGAAAGUAGAAGGUGGGUUUC | 177 nM | 250 nM | – | –
UCCGUGGCAUCUCGCGCAUGUCUACAUGAGGAUCACCCAUGUCAGGAUAUACGGAUUGUCGUUCUGUAGAAGGGACAAGGGCUG | 131 nM | 108 nM | – | –
UGUCGGAGCAGAGGAUAUUACAUGAGGAUCACCCAUGUAUGAACCAAUAGCUGGAAACAGCAAUGCAAGAAGGCUGCUCCGACA | 5.05 nM | 6.53 nM | – | –
UUGGACGUCGUAGGAUCUGUAGGAUAUUCCUACAUGAGGAUCACCCAUGUUGACAUGGAAGAAGGACAGAAGGACGAUGUCCAU | – | – | 6.35 nM | 3.7 nM
GGGUGAGACGAGAAGGGAUUUUCACAUGAGGAUCACCCAUGUCGAGUAGUCAGGAUAUCGGGCCAUGAUUACCCUAUAGAAGAC | – | – | 298 nM | 70.5 nM
GUGUUGUAUGUAGGAUAUGCAUACUGUUAGUAUGCAGAAGGACAUGAGGAUCACCCAUGUAUAUUAUUAUUAUAUAUCAUACAU | 21.1 nM | 36.8 nM | – | –
ACAGCUGAAGGAUAUACUUGGAAAAAAAAAAAAAAAAAAAAACAUGAGGAUCACCCAUGUAGAAGGUCAGCUGA | 52.9 nM | 78.5 nM | – | –
GGUGUGAGGCAGGAUAUGCUAUAUGUUAGUAAUGCAGAAGGGUCUACAUGAGGAUCACCCAUGUGUGCGGUUGA | 90.5 nM | 394 nM | – | –
GGAUAGGACAGAGGAUAUACGGAUAGGAUCUACUAUCUUCUUCAAAUAACAUGAGGAUCACCCAUGUAGAAGGCUGUCCUAUCG | 16 nM | 31.9 nM | – | –
CUUUUGUGAGGAUAUCAGUAGUAAAAAAAUAUAAUUACUACUGAGAAGGCACAUGAGGAUCACCCAUGUUCCUC | 36.8 nM | 267 nM | – | –
UGUUUUCAUGUAGGAUAUGCUUGUCGUAGAUACGCAGAAGGACAUGAGGAUCACCCAUGUUAAUGCGACAGAUUUUAGUUUCUU | 19.6 nM | 62 nM | – | –
UGGAAAUGCGAGAAGGACAUGAGGAUCACCCAUGUAGGAUAUCGACCUAGGUGCAGAUCGUUAUAGGAUCUCUUCGCUUGUAGG | – | – | 16.5 nM | 7.08 nM
CCGGAAACGGGUAGCCUGACAUGAGGAUCACCCAUGUGAUCCUAGGAUAUGGAUCCUAAUUGGAUCCAGAAGGAGGUUGGCUAC | – | – | 1280 nM | 368 nM
GGAUUACAUGAGGAUCACCCAUGUGAGGAUAUCGAUGUCCCUAGGAGCGUGCGGGACUCGAGAAGGCACUUGGA | 39.7 nM | 234 nM | – | –
AGAUACAACCAGAAGGACAUGAGGAUCACCCAUGUAGGAUAUGGGUUACACGUGCCUGGGAAGUGUAACGACGCUACGAAGAGU | – | – | 31.4 nM | 8.3 nM
UUGUACAUAGGAUAUAGUUGUUUGUACAUGAGGAUCACCCAUGUUAUGUAUGUUUUGCUUCUAGAAGGAUGUUGUU | 33.2 nM | 24.4 nM | – | –
GGAAAACAUGAGGAUCACCCAUGUGAGGAUAUCGAUGUCCAGAGAGAGGUGCGGGACUCGAGAAGGCACUUGGA | 44.5 nM | 87.5 nM | – | –
UCUGAUUGGUGAGGAUAUACAUAAUUUAUAACUGUAGAAGGCACAAACCUCAAGACAUGAGGAUCACCCAUGUGGUAUUUAGAU | 285 nM | 475 nM | – | –
ACUAUACGAGGAUAUACUGUCAGGCCUCAGACAUAAAUAAGACAUGAGGAUCACCCAUGUAGAAGGCGUUUACU | 31.3 nM | 48 nM | – | –
UGGUACUAGGGAGGAUAUGCGAAGAUACAUGAGGAUCACCCAUGUUUAAGAAUGCCGAGAGGCAACUAGAAGGCCCUAGUACCU | – | – | 8.5 nM | 5.38 nM

Sequence | apparent Kd [1] | apparent Kd [2] | apparent Kd [3] | apparent Kd [4]
AAAACACAUGAGGAUCACCCAUGUGAGGAUAUGUUCAUUGUGAGCAAACUUAUGAUGAACAGAAGGCACAUAAA | 45.5 nM | 50.7 nM | – | –
CUUUCGUGAGGAUAUGUGGCUUCGAUCGUAAAAUCGAGGCUACAGAAGGCACAUGAGGAUCACCCAUGUUCCUC | 36.2 nM | 528 nM | – | –
AAGAAGUUAGGAUAUGCUGCUCGUCACAAAAGUGAUGAGUAGCAGAAGGAACAUGAGGAUCACCCAUGUAAAGA | 32.3 nM | 22.9 nM | – | –
CCCAAACUUGGGCUUGGUGGUGCAUAGGAUAUCCUUGAACAUGAGGAUCACCCAUGUGCAACUGUGGAGAAGGGUGCAGGGCCU | – | – | 362 nM | 88.4 nM
CUUUUGUGAGGAUAUUAGUAGUAAAUAAAUAAAAUUAUUACUGAGAAGGCACAUGAGGAUCACCCAUGUUCCUC | 32.5 nM | 405 nM | – | –
UAGUAGAUCCGAGGAUAUACAAUCCGGAAACGGUACAUGAGGAUCACCCAUGUAGAAGGCGGAUCUACAGGUACUAAAGUACCC | 5.89 nM | 8.32 nM | – | –
ACAUGAGGAUCACCCAUGUGGAGUGAAGAAGGUGGUUACUUAAGACUCUCCCAUGUACUUAGGACUGAGGAUAUUCUAAUAUUU | – | – | 82.3 nM | 45.9 nM
UGUGACAUGAGGAUCACCCAUGUAGAGGAUAUAGAGAUGAUGUUAGAGAAGAAUGUGUAGUAAGACUAGAAGGCUAUGUGUGUA | 32.8 nM | 28.2 nM | – | –
AAUAACAGAGGAUAUACUGUUUUAUGUAUUUAUUAUUUUAAACAUGAGGAUCACCCAUGUAGAAGGCUGAAUAA | 21.9 nM | 18.6 nM | – | –
GGUCGCAAGUAAGGAUAUGCAUAUGAAACAUAUGCAGAAGGUACAUGAGGAUCACCCAUGUUAAUGCAAAGCGAAUAAGCGACC | 15.5 nM | 19.6 nM | – | –
AAAAAGCGAGGAUAUACAUGAGGAUCACCCAUGUCAAAAAAAUAGAAAAAAAUAAAAAGUAGAAGGCGCAAAAA | 58.8 nM | 58.4 nM | – | –
ACAUACAUUCGAGGAUAUCGGUGAACAAAUUAACGAGAAGGCGAUAUAAUUUUUAAUCUUAUGAACAUGAGGAUCACCCAUGUA | – | – | 22.3 nM | 20.4 nM
CGGUGCUGAGGAUAUACAUGAGGAUCACCCAUGUGUGCCAGCUAGCUGACUGGCGCUUGUAGAAGGCAGUACUG | 12.1 nM | 24.4 nM | – | –
UAUAGUGGCGUAGGAUAUCUGCGUACAUGAGGAUCACCCAUGUCUCCCAGCAGCUGAUCUGGGACAGAGAAGGGCGACCGCAUA | – | – | 157 nM | 63.6 nM
UCCUUGUCCUGAGGAUAUCCGCGGUUCCCAAAAGGAGAAGGCAGGACAUGAGGAUCACCCAUGUACCCAGAAAACGUGCAGAUU | 9.95 nM | 46.8 nM | – | –
AGAUAACACCAGAAGGACAUGAGGAUCACCCAUGUAGGAUAUGGGCAUCACUCGAGAAAGAAAAGACCAAGUGGACACAUGGUC | – | – | 147 nM | 11 nM
GGAAAACAUGAGGAUCACCCAUGUGAGGAUAUCGAUGUCCAGGGCCUGCUGCGGGACUCGAGAAGGCAGUGGGA | 41.2 nM | 21.7 nM | – | –
UUUUAGUGAGGAUAUGUGGCUUCGAUCGUGAGAUCGAGGCUACAGAAGGCACAUGAGGAUCACCCAUGUUCCUG | 15.7 nM | 55.7 nM | – | –
AGAUUUGUACAUGAGGAUCACCCAUGUUAAUAGGUGGUUGUCAGAAGGCAUUAAUAGAGAUUUAAUGAGGAUAUGAAUUUACAA | – | – | 1420 nM | 1040 nM
AGUCGGAGCAGAGGAUAUACAUGAGGAUCACCCAUGUAAAUGGAAUAAGACUGGAAACAGUCAAUGUAGAAGGCUGCUCCGACA | 68.5 nM | 673 nM | – | –
GGGUGGCGUAGAGGAUAUGUGUUACAUGAGGAUCACCCAUGUGCAUAUGAUGUUCGUGUGUGUGCAUAGAAGGCUACGUCGCUA | – | – | 28.3 nM | 24.3 nM
ACAUACUUUCGAGGAUAUCGGUGAUAAUUUUUACGAGAAGGCGAUAAAAGAUAUAAUCUUAUAGACAUGAGGAUCACCCAUGUA | – | – | 30.5 nM | 26.4 nM
GACAUUGACAAGAAGGCAAACAUGAGGAUCACCCAUGUUCUGCAUGUAUAUUGAGGAUAUUGCCAAUGCAUGUGGAUCACCCAA | 6.63 nM | 10.8 nM | – | –
AAACAUGUCCGAGGAUAUCUGGAAACAUUUUCAAGAGAAGGCGGACAUGAGGAUCACCCAUGUCUCUCCUCAUCAACUACAAAC | 8.57 nM | 53.2 nM | – | –
UAUAUAUAGUAAGGAUAUGUAAUUAUUUUACAAACAGAAGGUACUGACAUGAGGAUCACCCAUGUUUUAGUGUGGGCAUGUAGA | 47.3 nM | 54.4 nM | – | –
UGUGUGUGGCAGGAUAUGCCGGUAGUAGGACGGGUAGAAGGGUCUACAUGAGGAUCACCCAUGUGGCCGGUUGG | 17.7 nM | 17.7 nM | – | –
CGAGUUUUUGAGAAGGCAUAUUAUAUUAUACCACAUGUUUACAUGAGGAUCACCCAUGUUUCCUAUGAGGAUAUCAGAAUGUCG | 9.34 nM | 7.33 nM | – | –
